Screening results from PubChem BioAssay.
Hits are enriched below; roughly 12% of the tested compounds scored in any of these assays.
Rad51 HR inh = human RAD51 strand exchange inhibitors, primary screen, biochemical, fluorescence; DNA repair protein RAD51 homolog 1 (Homo sapiens), Q06609; hRad51 DNA strand exchange, fluorescence dequenching; inhibition, % at 10 µM; hit rate 0.085% among 200,000;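 active = inhibition above 40% at the single screening dose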
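Material: human Rad51–ssDNA filaments; Probe or stimulus: labelled 47-mer dsDNA for strand exchange; Doses: single 10 µM dose; Incubation: 37 °C 15-min filament assembly, 30-min compound preincubation, 15-min exchange; Technique: FRET fluorescence dequenching, excitation 485 nm, emission 520 nm; Measure: Fluorescence-based percent inhibition, control- and blank-normalised; Benchmarks: plate control and blank wells.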
Arbovirus anti = antivirals against arbovirus infection, primary screen, cell-based, full library, 10K replicate subset. arbovirus infection cell-based antiviral screen. inhibition, % at 10 µM. hit rate 0.37% among 200,000. AID 1251, 2008; in the data active = inhibition above about 30%
Lmaj promast = Leishmania major promastigote growth inhibition, primary screen | Leishmania major promastigotes, resazurin fluorescence viability | inhibition, % at 10 µM | hit rate 9% among 200,000;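 note: promastigotes grown with compound for 44 hours at 28 °C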
CHOP inh = inhibitors of CHOP promoter induction, primary screen, cell-based, unfolded protein response, luciferase reporter. CHO-K1 CHOP-promoter luciferase, tunicamycin-induced, 15-18 h. inhibition, % at 10 µM. hit rate 3.8% among 220,000. AID 2732, 2010;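 active = compounds that reduced the stress-induced luciferase reporter signal by more than about 70% of percent inhibition, limit read from the data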
PKD1 kinase inh = inhibitors of human PKD1 kinase, biochemical, fluorescence polarization; Serine/threonine-protein kinase D1 (Homo sapiens), Q15139; PKD1 kinase fluorescence polarization assay; inhibition, % (concentration not given with the values); hit rate 0.056% among 200,000; AID 797, 2007
Wee1 stabilizer = Wee1 degradation inhibitors, primary screen, cell-based, HeLa, Wee1K328M-luciferase, luminescence; Wee1-like protein kinase (Homo sapiens), P30291; HeLa Luc-Wee1K328M stability; 100% = proteasome inhibitor MG132 effect; reporter increase, % at 5 µM; hit rate 1.2% among 220,000; AID 1321, 2008;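 active = activation above the mean of all tested compounds plus 3 SD, set per screening run, cut at about 8.8% in these data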;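 note: cells exposed to compound for 20 h before luminescence read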
Target sequence (P30291 whole entry K328M): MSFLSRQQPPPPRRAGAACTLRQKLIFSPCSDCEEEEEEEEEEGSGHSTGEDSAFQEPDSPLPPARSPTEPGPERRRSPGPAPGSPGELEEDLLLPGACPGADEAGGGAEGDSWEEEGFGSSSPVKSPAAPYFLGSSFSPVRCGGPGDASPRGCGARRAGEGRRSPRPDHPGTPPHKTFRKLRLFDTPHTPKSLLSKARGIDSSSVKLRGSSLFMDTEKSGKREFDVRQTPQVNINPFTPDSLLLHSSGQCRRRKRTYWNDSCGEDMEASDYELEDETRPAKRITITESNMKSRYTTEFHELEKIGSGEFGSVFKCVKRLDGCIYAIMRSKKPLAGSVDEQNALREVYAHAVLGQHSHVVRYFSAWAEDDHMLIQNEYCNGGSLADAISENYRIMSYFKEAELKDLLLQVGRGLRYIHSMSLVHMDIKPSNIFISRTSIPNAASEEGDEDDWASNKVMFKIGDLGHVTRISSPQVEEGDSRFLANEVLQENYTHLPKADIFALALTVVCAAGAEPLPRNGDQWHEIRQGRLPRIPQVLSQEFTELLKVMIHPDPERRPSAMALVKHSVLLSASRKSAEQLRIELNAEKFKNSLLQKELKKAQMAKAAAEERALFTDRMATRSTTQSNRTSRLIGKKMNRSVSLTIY
Wee1 degr conf = Wee1 degradation inhibitors, confirmation, cell-based, HeLa, Wee1K328M-luciferase, luminescence, triplicate | activation, % at 5 µM | shares compounds with Wee1 stabilizer | HeLa Luc-Wee1K328M degradation; vehicle 0%, proteasome-blocked wells 100% | hit rate 4% among 1,100; in the data active = activation above about 8.9%
Hits are given with their value; – = inactive; · = no result given. Cut-off read from the data, not from the text of the source, unless noted: active = inhibition above about 50%; inactive = the rest.

SMILES	Rad51 HR inh	Arbovirus anti	Lmaj promast	CHOP inh	PKD1 kinase inh	Wee1 stabilizer	Wee1 degr conf
Cc1cc(C)nc(/N=C(\N)Nc2ccc(C(C)C)cc2)n1	–	·	·	–	·	–	·
CCn1cc(C(=O)NC(C)C23CC4CC(CC(C4)C2)C3)cn1 (stereo unspecified)	–	–	–	–	–	–	·
Cc1ccc2nc(C)cc(Cl)c2c1	–	–	–	–	–	–	·
COCCOC(=O)c1c(C)oc2ccc(OCc3ccccc3)cc12	·	–	–	–	–	14	–
c1ccc2c(c1)nc(CN1CCOCC1)n1c3ccccc3nc21	–	–	–	–	–	–	·
CC(=O)NC1=NN(C(C)=O)C(c2ccc(C(C)C)cc2)S1 (stereo unspecified)	–	–	–	–	–	24	–
CC(C)NC(=S)N/N=C/c1sc(N2CCCCC2)nc1-c1cccs1	·	–	–	–	–	–	·
CCOc1ccc(S(=O)(=O)N(C)c2ccc(OCC(=O)N3c4ccc(C)cc4C4CN(C)CCC43)cc2)cc1 (stereo unspecified)	·	–	–	–	–	13	–
Cc1ccccc1-c1nc(CN(C)C(C)c2ccon2)c(C)o1 (stereo unspecified)	–	–	–	–	–	–	·
Cc1sc2ccccc2[n+]1CC(=O)O	–	·	·	–	·	–	·
COCCN1C(=O)N[C@@H](c2cccs2)C(C(C)=O)=C1C	–	·	·	·	·	·	·
COc1cc(C=C2C(=O)OC(C)(C)OC2=O)ccc1OCC(=O)Nc1ccccc1	–	–	–	–	–	15.3	–
CCCCC(CC)CNC(=O)CC1Nc2c3ccccc3nc(=S)n2C1=O (stereo unspecified)	·	–	–	–	–	–	·
COc1ccc(-n2ccnc2SCC(=O)NCc2ccc(F)cc2)c(OC)c1	–	–	–	–	–	–	·
O=C1CSC(c2cccc([N+](=O)[O-])c2)N1c1ccccc1F (stereo unspecified)	·	–	–	–	–	–	·
O=C(Nc1ncc(Cc2ccccc2)s1)C1CCCO1 (stereo unspecified)	–	–	–	–	–	11	–
COC(=O)C1CCN(C(=O)/C=C/c2ccc(OC)cc2)CC1	–	–	–	–	–	11.1	10.3
CC(=O)c1nnn(-c2c(F)cccc2F)c1C	–	·	·	–	·	–	·
COc1ccccc1-n1cnnc1SCC(=O)Nc1nc(C)c(Cl)cc1Cl	–	–	–	–	–	13	–
S=C(NCCCN1CCOCC1)NCCCN1CCOCC1	–	–	–	–	–	–	·
CCCCn1c(-c2cccs2)nc2nc3ccccc3nc21	–	–	–	–	–	13.4	–
Cc1ccc(NC(=O)COc2ccccc2C=O)cc1Cl	·	–	–	–	–	16	–
COc1ccccc1-c1ccc(SCc2ccccc2F)nn1	–	–	–	–	–	13.1	13.9
CCOC(=O)C1CCCN(Cc2ccccc2OCC)C1 (stereo unspecified)	–	–	–	–	–	–	·
COc1cc([N+](=O)[O-])ccc1NC(=O)CCCOc1cc(C)ccc1C	–	–	–	–	–	13	–
SMILES	Rad51 HR inh	Arbovirus anti	Lmaj promast	CHOP inh	PKD1 kinase inh	Wee1 stabilizer	Wee1 degr conf
Cc1ccc(CN2CCN(CCCn3cccn3)CC2CCO)cc1 (stereo unspecified)	–	–	–	–	–	–	·
Cc1ccc2cc(C3CC(c4ccco4)=NN3S(C)(=O)=O)c(Cl)nc2c1 (stereo unspecified)	–	·	·	–	·	–	·
COc1ccc(C2(CNC(=O)c3cccc([N+](=O)[O-])c3)CCOCC2)cc1	–	–	–	–	–	–	·
NC(=O)C1=C[C@H](c2csc3ccccc23)C[C@H](OCCCCO)O1	–	–	–	–	–	11	–
Cc1ccc(C(=O)O)cc1NC(=S)NC(=O)c1ccc(-c2ccc(Cl)cc2)o1	–	·	·	–	·	12.1	–
Cc1ccc(-n2c(-c3ccc(Cl)cc3)c[n+]3c2CCC3)cc1	–	·	·	–	·	–	·
CCn1ncc(Br)c1C(=O)Nc1cccc(F)c1	–	–	–	–	–	13.3	–
C/C(=N/NC(=O)c1ccc(Br)o1)c1ccncc1	–	–	–	–	–	–	·
Cc1onc(-c2ccccc2)c1CNS(=O)(=O)c1ccccc1[N+](=O)[O-]	–	·	·	–	·	–	·
Cc1cc(C(=O)C(=O)N(C)C)c(C)n1-c1ccc([N+](=O)[O-])cc1	–	–	–	–	–	–	·
O=C(Nc1sc2c(c1C(=O)O)CCC2)c1ccco1	–	–	–	–	–	–	·
Cc1cccn2c(CN(C)CCC3CCCCO3)c(C(=O)N3CCCCC3)nc12 (stereo unspecified)	–	–	–	–	–	–	·
COc1ccc(NC(=S)c2ccc(N(C)C)cc2)cc1	·	–	–	–	–	13.0	–
Cc1ccc(-n2nc(-c3ccccc3)cc2Nc2ccccc2N)cc1	–	–	–	–	–	11	–
O=C(NC1CCN(Cc2nnnn2CCc2ccccc2)CC1)c1ccccc1F	–	–	–	–	–	11.9	–
CCOc1cccc(N(C(=O)Cc2cccs2)C(C(=O)NC2CCCCC2)c2cccn2C)c1 (stereo unspecified)	–	–	–	–	–	11	9.6
Cn1nc(OCC(=O)O)cc1C(F)(F)F	–	·	·	–	·	–	·
CCOC(=O)C1=C(O)C(=O)N(Cc2ccc(C(C)(C)C)cc2)CC1	–	–	–	–	–	13.8	–
Cc1ccc(NC(=O)c2noc3c2CCCCC3)cc1C	·	–	–	–	–	13	–
CCN1CCN(c2ccc([N+](=O)[O-])cc2S(=O)(=O)N2CCOCC2)CC1	–	–	–	–	–	11	–
Cc1ccc2c(c1)N(C(C)C(=O)NCCc1ccccc1)C(=O)CO2 (stereo unspecified)	–	–	–	–	–	12	–
COc1ccc(/C=N/N=C(\N)c2nonc2N)cc1OC	–	–	–	–	–	11	–
Cc1ccc(C2OC3=C(C(=O)CC(C)(C)C3)C(N)=C2C#N)o1 (stereo unspecified)	–	–	–	–	–	15	–
COC(=O)C(C)Oc1ccc(Oc2nc(Cl)ccc2Cl)cc1 (stereo unspecified)	–	–	–	–	–	–	·
CCS(=O)(=O)Nc1cccc(-c2nc3cccnc3s2)c1	·	·	·	–	·	12	–
O=C(Nc1ccc2c(c1)OCO2)c1cnn2c(C(F)(F)F)cc(-c3ccco3)nc12	–	–	–	–	–	–	·
CCC(c1nnnn1Cc1ccco1)N(CCc1ccccc1)Cc1cc2cc(C)ccc2[nH]c1=O (stereo unspecified)	–	·	·	·	·	·	·
CN1CCC(NC(=O)Nc2cccc(C(F)(F)F)c2)CC1	·	–	–	–	–	–	·
CCCCn1c(SCC(=O)NNC(=O)c2ccco2)nnc1-c1ccco1	–	–	–	–	–	–	·
